Results published in ChEMBL document CHEMBL1143758, “Antitumor studies. part 3: design, synthesis, antitumor activity, and molecular docking study of novel 2-methylthio-, 2-amino-, and 2-(N-substituted amino)-10-alkyl-2-deoxo-5-deazaflavins” (Bioorg Med Chem, 2007).
Converted amounts (≈) assume the structure as drawn.

What was measured:
[1] = tested on: CCRF-HSB-2; assay: Antitumor activity against human CCRF-HSB2 cells by modified MTT assay; assay type: functional, cell-based
[2] = tested on: KB; assay: Antitumor activity against human KB cells by modified MTT assay; assay type: functional, cell-based
[3] = tested on: Human alphaherpesvirus 1; assay: Antiviral activity against HSV1 in HELF cells assessed as reduction of virus plaque formation; assay type: functional; conditions: Human alphaherpesvirus 1, HELF; read-out: ED50 (the source's name)
Summary of the method: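 In vitro plaque-reduction test against HSV-1, run with an acyclovir positive control. The value is reported as ED50, the minimum concentration that reduces virus plaque formation by 50%.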

SMILES	IC50 [1]	IC50 [2]	EC50 [3]
CSc1nc2n(C)c3cc(C)c(C)cc3cc-2c(=O)n1	7.06 µg/mL (≈ 24.7 µM)	11.4 µg/mL (≈ 39.9 µM)	
COc1ccc(OC)c2c1cc1c(=O)nc(SC)nc-1n2C	4.84 µg/mL (≈ 15.3 µM)	8.75 µg/mL (≈ 27.6 µM)	20 µg/mL (≈ 63 µM)
CN(C)c1nc2n(C)c3ccccc3cc-2c(=O)n1	22.6 µg/mL (≈ 88.9 µM)	20.1 µg/mL (≈ 79 µM)	
COc1ccc2c(c1)cc1c(=O)nc(N(C)C)nc-1n2C	35.6 µg/mL (≈ 125 µM)	23.6 µg/mL (≈ 83 µM)	
CN(C)c1nc2n(C)c3ccc(Cl)cc3cc-2c(=O)n1	46.4 µg/mL (≈ 161 µM)	58.5 µg/mL (≈ 203 µM)	
Cn1c2nc(N)nc(=O)c-2cc2ccccc21	13.7 µg/mL (≈ 60.6 µM)	17.9 µg/mL (≈ 79.1 µM)	
Cc1ccc2c(c1)cc1c(=O)nc(N)nc-1n2C	14.3 µg/mL (≈ 59.5 µM)	44.5 µg/mL (≈ 185 µM)	
CCCCNc1nc2n(C)c3ccccc3cc-2c(=O)n1	6.04 µg/mL (≈ 21.4 µM)	7.31 µg/mL (≈ 25.9 µM)	
CN(CCO)c1nc2n(C)c3ccccc3cc-2c(=O)n1	34.9 µg/mL (≈ 123 µM)	34.3 µg/mL (≈ 121 µM)	
CCn1c2nc(N(C)CCO)nc(=O)c-2cc2ccccc21	26.3 µg/mL (≈ 88.2 µM)	23.5 µg/mL (≈ 78.8 µM)	
CCn1c2nc(N(C)CCO)nc(=O)c-2cc2cc(C)ccc21	9.5 µg/mL (≈ 30.4 µM)	25.1 µg/mL (≈ 80.4 µM)	
Cn1c2nc(N3CCCCC3)nc(=O)c-2cc2ccccc21	24.7 µg/mL (≈ 83.9 µM)	32 µg/mL (≈ 109 µM)	
COc1ccc2cc3c(=O)nc(N(C)CCO)nc-3n(C)c2c1	39 µg/mL (≈ 124 µM)	36 µg/mL (≈ 115 µM)	
Cn1c2nc(N3CCOCC3)nc(=O)c-2cc2ccccc21	> 100 µg/mL	68.1 µg/mL (≈ 230 µM)	
CN1CCN(c2nc3n(C)c4ccccc4cc-3c(=O)n2)CC1	5.9 µg/mL (≈ 19.1 µM)	8.44 µg/mL (≈ 27.3 µM)	
COc1ccc2c(c1)cc1c(=O)nc(N3CCOCC3)nc-1n2C	24.5 µg/mL (≈ 75.1 µM)	38.3 µg/mL (≈ 117 µM)	
Cc1ccc2c(c1)cc1c(=O)nc(N3CCCCC3)nc-1n2C	25.2 µg/mL (≈ 81.7 µM)	32.7 µg/mL (≈ 106 µM)	
CCn1c2nc(SC)nc(=O)c-2cc2ccccc21	7.07 µg/mL (≈ 26.1 µM)	5.42 µg/mL (≈ 20 µM)	20 µg/mL (≈ 73.7 µM)
CSc1nc2n(C)c3c(C)cccc3cc-2c(=O)n1	15.3 µg/mL (≈ 56.4 µM)	12 µg/mL (≈ 44.2 µM)	

SMILES	IC50 [1]	IC50 [2]	EC50 [3]
CCn1c2nc(N3CCOCC3)nc(=O)c-2cc2cc(C)ccc21	27.7 µg/mL (≈ 85.4 µM)	50.8 µg/mL (≈ 157 µM)	
COc1ccc2cc3c(=O)nc(SC)nc-3n(C)c2c1	5.92 µg/mL (≈ 20.6 µM)	7.69 µg/mL (≈ 26.8 µM)	
CSc1nc2n(C)c3ccc(Cl)cc3cc-2c(=O)n1	9.87 µg/mL (≈ 33.8 µM)	21.5 µg/mL (≈ 73.7 µM)	
CN1CCN(c2nc3n(C)c4ccc(Cl)cc4cc-3c(=O)n2)CC1	7.4 µg/mL (≈ 21.5 µM)	16.6 µg/mL (≈ 48.3 µM)	
Cc1cc2cc3c(=O)nc(N4CCOCC4)nc-3n(C)c2cc1C	6 µg/mL (≈ 18.5 µM)	8.8 µg/mL (≈ 27.1 µM)	
COc1ccc2c(c1)cc1c(=O)nc(N3CCN(C)CC3)nc-1n2C	12.6 µg/mL (≈ 37.1 µM)	27 µg/mL (≈ 79.6 µM)	
CCCCCCCCNc1nc2n(C)c3ccccc3cc-2c(=O)n1	8.9 µg/mL (≈ 26.3 µM)	7.9 µg/mL (≈ 23.3 µM)	
CSc1nc2n(C)c3ccccc3cc-2c(=O)n1	1.91 µg/mL (≈ 7.42 µM)	1.97 µg/mL (≈ 7.66 µM)	0.8 µg/mL (≈ 3.11 µM)
CCn1c2nc(SC)nc(=O)c-2cc2cc(C)ccc21	1.82 µg/mL (≈ 6.38 µM)	1.73 µg/mL (≈ 6.06 µM)	4 µg/mL (≈ 14 µM)
COc1ccc2c(c1)cc1c(=O)nc(SC)nc-1n2C	9.27 µg/mL (≈ 32.3 µM)	9.82 µg/mL (≈ 34.2 µM)	
CCn1c2nc(N(C)C)nc(=O)c-2cc2ccccc21	1.96 µg/mL (≈ 7.3 µM)	3.96 µg/mL (≈ 14.8 µM)	
Cc1ccc2c(c1)cc1c(=O)nc(N(C)C)nc-1n2C	16.4 µg/mL (≈ 61.1 µM)	24.8 µg/mL (≈ 92.4 µM)	
CCn1c2nc(NCCO)nc(=O)c-2cc2ccccc21	11.3 µg/mL (≈ 39.7 µM)	14 µg/mL (≈ 49.2 µM)	
Cn1c2nc(N3CCCCC3)nc(=O)c-2cc2cc(Cl)ccc21	69.4 µg/mL (≈ 211 µM)	82.6 µg/mL (≈ 251 µM)	
Cn1c2nc(N3CCOCC3)nc(=O)c-2cc2cc(Cl)ccc21	96.1 µg/mL (≈ 291 µM)	52.7 µg/mL (≈ 159 µM)	
CCn1c2nc(N)nc(=O)c-2cc2ccccc21	1.64 µg/mL (≈ 6.83 µM)	1 µg/mL (≈ 4.16 µM)	4 µg/mL (≈ 16.6 µM)
COc1ccc2c(c1)cc1c(=O)[nH]c(=O)nc-1n2C	37.1 µg/mL (≈ 144 µM)	10 µg/mL (≈ 38.9 µM)	
CSc1nc2n(C)c3ccc(C)cc3cc-2c(=O)n1	9.57 µg/mL (≈ 35.3 µM)	9.27 µg/mL (≈ 34.2 µM)	
